According to ChEMBL document CHEMBL3112433, “Synthesis and antimicrobial activities of novel 1,2,4-triazolo [3,4-a] phthalazine derivatives” (2014):
Converted amounts (≈) assume the structure as drawn.

Assays:
Assay type in all cases: functional
Candida albicans = test: Antimicrobial activity against Candida albicans after 24 hrs by broth microdilution method
[1] = tested on: Stenotrophomonas maltophilia; test: Antimicrobial activity against Stenotrophomonas maltophilia after 24 hrs by broth microdilution method
Summary of the method: (§1)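 MICs determined by two-fold broth microdilution following CLSI guidelines (M100-S22), with compound concentrations of […] in the well. Every well except the blank was inoculated with the test bacterium and incubated at 37 °C for 24 h. MIC was taken as the lowest concentration with no visible growth.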

Bacillus subtilis = test: Antimicrobial activity against Bacillus subtilis after 24 hrs by broth microdilution method; summary of the method: as §1
Acinetobacter baumannii = test: Antimicrobial activity against Acinetobacter baumannii after 24 hrs by broth microdilution method; summary of the method: as §1
Staphylococcus aureus = test: Antimicrobial activity against Staphylococcus aureus after 24 hrs by broth microdilution method; summary of the method: as §1
Escherichia coli = test: Antimicrobial activity against Escherichia coli after 24 hrs by broth microdilution method; summary of the method: as §1

Q: Which MIC (Candida albicans) does the source give for `Fc1ccc(Nc2nn3c(-c4ccccc4)nnc3c3ccccc23)cc1` here?
A: > 128 µg/mL

Q: What about the MIC [1] of the same compound?
A: > 128 µg/mL

Q: And the MIC (Bacillus subtilis)?
A: > 128 µg/mL

Q: What about the MIC (Acinetobacter baumannii) of the same compound?
A: > 128 µg/mL

Q: What about the MIC (Staphylococcus aureus) of the same compound?
A: 16 µg/mL (≈ 45 µM)

Q: And the MIC (Escherichia coli)?
A: > 128 µg/mL

Q: Which results are given for `Cc1ccc(Nc2nn3c(-c4ccccc4)nnc3c3ccccc23)cc1`?
A: MIC (Candida albicans): > 128 µg/mL; MIC [1]: > 128 µg/mL; MIC (Bacillus subtilis): > 128 µg/mL; MIC (Acinetobacter baumannii): > 128 µg/mL; MIC (Staphylococcus aureus): 32 µg/mL (≈ 91.1 µM); MIC (Escherichia coli): > 128 µg/mL

Q: Which results are given for `c1ccc(-c2nnc3c4ccccc4c(N4CCNCC4)nn23)cc1`?
A: MIC (Candida albicans): 32 µg/mL (≈ 96.9 µM); MIC [1]: 32 µg/mL (≈ 96.9 µM); MIC (Bacillus subtilis): 64 µg/mL (≈ 194 µM); MIC (Acinetobacter baumannii): 64 µg/mL (≈ 194 µM); MIC (Staphylococcus aureus): 32 µg/mL (≈ 96.9 µM); MIC (Escherichia coli): 128 µg/mL (≈ 387 µM)

Q: For `Fc1ccc(Nc2nn3cnnc3c3ccccc23)cc1`, which MIC (Candida albicans) is on record?
A: > 128 µg/mL

Q: And the MIC [1]?
A: > 128 µg/mL

Q: What about the MIC (Bacillus subtilis) of the same compound?
A: > 128 µg/mL

Q: What about the MIC (Acinetobacter baumannii) of the same compound?
A: > 128 µg/mL

Q: And the MIC (Staphylococcus aureus)?
A: 64 µg/mL (≈ 229 µM)

Q: What about the MIC (Escherichia coli) of the same compound?
A: > 128 µg/mL

Q: Which MIC (Candida albicans) does the source give for `Clc1ccc(Nc2nn3cnnc3c3ccccc23)cc1` here?
A: > 128 µg/mL

Q: What about the MIC [1] of the same compound?
A: > 128 µg/mL

Q: And the MIC (Bacillus subtilis)?
A: > 128 µg/mL

Q: And the MIC (Acinetobacter baumannii)?
A: > 128 µg/mL

Q: And the MIC (Staphylococcus aureus)?
A: 32 µg/mL (≈ 108 µM)

Q: What about the MIC (Escherichia coli) of the same compound?
A: > 128 µg/mL

Q: Which MIC (Candida albicans) does the source give for `COc1ccc(Nc2nn3cnnc3c3ccccc23)cc1` here?
A: > 128 µg/mL

Q: What about the MIC [1] of the same compound?
A: > 128 µg/mL

Q: What about the MIC (Bacillus subtilis) of the same compound?
A: > 128 µg/mL

Q: What about the MIC (Acinetobacter baumannii) of the same compound?
A: > 128 µg/mL

Q: And the MIC (Staphylococcus aureus)?
A: 128 µg/mL (≈ 439 µM)

Q: And the MIC (Escherichia coli)?
A: > 128 µg/mL

Q: For `Cc1ccc(Nc2nn3cnnc3c3ccccc23)cc1`, which MIC (Candida albicans) is on record?
A: > 128 µg/mL

Q: What about the MIC [1] of the same compound?
A: > 128 µg/mL

Q: And the MIC (Bacillus subtilis)?
A: > 128 µg/mL

Q: And the MIC (Acinetobacter baumannii)?
A: > 128 µg/mL

Q: And the MIC (Staphylococcus aureus)?
A: 32 µg/mL (≈ 116 µM)

Q: And the MIC (Escherichia coli)?
A: > 128 µg/mL

Q: How did the MIC (Candida albicans) turn out when `c1ccc2c(c1)c(N1CCNCC1)nn1cnnc21` was run?
A: > 128 µg/mL

Q: And the MIC [1]?
A: > 128 µg/mL

Q: What about the MIC (Bacillus subtilis) of the same compound?
A: > 128 µg/mL

Q: What about the MIC (Acinetobacter baumannii) of the same compound?
A: > 128 µg/mL

Q: And the MIC (Staphylococcus aureus)?
A: > 128 µg/mL

Q: And the MIC (Escherichia coli)?
A: > 128 µg/mL

Q: `COc1ccc(Nc2nn3c(C)nnc3c3ccccc23)cc1` was tested. Which MIC (Candida albicans) did it give?
A: > 128 µg/mL

Q: And the MIC [1]?
A: > 128 µg/mL

Q: What about the MIC (Bacillus subtilis) of the same compound?
A: > 128 µg/mL

Q: And the MIC (Acinetobacter baumannii)?
A: > 128 µg/mL

Q: What about the MIC (Staphylococcus aureus) of the same compound?
A: 16 µg/mL (≈ 52.4 µM)

Q: And the MIC (Escherichia coli)?
A: > 128 µg/mL

Q: Which results are given for `Cc1ccc(Nc2nn3c(C)nnc3c3ccccc23)cc1`?
A: MIC (Candida albicans): > 128 µg/mL; MIC [1]: > 128 µg/mL; MIC (Bacillus subtilis): > 128 µg/mL; MIC (Acinetobacter baumannii): > 128 µg/mL; MIC (Staphylococcus aureus): 64 µg/mL (≈ 221 µM); MIC (Escherichia coli): > 128 µg/mL

Q: `Cc1nnc2c3ccccc3c(Nc3ccccc3Cl)nn12` was tested. Which MIC (Candida albicans) did it give?
A: > 128 µg/mL

Q: And the MIC [1]?
A: > 128 µg/mL

Q: What about the MIC (Bacillus subtilis) of the same compound?
A: > 128 µg/mL

Q: What about the MIC (Acinetobacter baumannii) of the same compound?
A: > 128 µg/mL

Q: And the MIC (Staphylococcus aureus)?
A: 32 µg/mL (≈ 103 µM)

Q: What about the MIC (Escherichia coli) of the same compound?
A: > 128 µg/mL

Q: With `Cc1nnc2c3ccccc3c(N3CC(C)CC(C)C3)nn12` (stereo not drawn) as the compound, how does the MIC (Candida albicans) read?
A: > 128 µg/mL

Q: What about the MIC [1] of the same compound?
A: > 128 µg/mL

Q: And the MIC (Bacillus subtilis)?
A: 64 µg/mL (≈ 217 µM)

Q: And the MIC (Acinetobacter baumannii)?
A: > 128 µg/mL

Q: What about the MIC (Staphylococcus aureus) of the same compound?
A: 32 µg/mL (≈ 108 µM)

Q: And the MIC (Escherichia coli)?
A: > 128 µg/mL

Q: How did the MIC (Candida albicans) turn out when `OC(Cn1cncn1)(Cn1cncn1)c1ccc(F)cc1F` [FLUCONAZOLE] was run?
A: 1 µg/mL (≈ 3.27 µM)

Q: Which results are given for `C[C@H]1COc2c(N3CCN(C)CC3)c(F)cc3c(=O)c(C(=O)O)cn1c23.C[C@H]1COc2c(N3CCN(C)CC3)c(F)cc3c(=O)c(C(=O)O)cn1c23.O` [LEVOFLOXACIN]?
A: MIC [1]: 0.5 µg/mL; MIC (Bacillus subtilis): 1 µg/mL; MIC (Acinetobacter baumannii): 0.25 µg/mL; MIC (Staphylococcus aureus): 0.5 µg/mL; MIC (Escherichia coli): 0.25 µg/mL
